Assay results as given in ChEMBL document CHEMBL1122207, “Antitumor agents. 2. Bisguanylhydrazones of anthracene-9,10-dicarboxaldehydes” (1982).

Columns and labels:
Format in all cases: functional
Mus musculus [1] = species: Mus musculus; test: Cures is the number of survivors of the total treated mice (20) with B-16 melanoma, at 60 days.
Procedure, shortened: (§1)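 BDF1 mice were implanted ip with a homogenate from 0.05 g of B-16 melanoma and dosed ip on days 1-9. Cures are survivors over total at 60 days.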

Mus musculus [2] = species: Mus musculus; test: Cures is the number of survivors of the total treated mice (6) with P-388 leukemia, at 60 days.
Mus musculus [3] = test: Percent increase in median life span of BDF1 mice with B-16 melanoma at dose 0.8 mg/kg administered intraperitoneally; conditions: BDF1, B16, ip, route intraperitoneal
Procedure, shortened: (§2)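 BDF1 mice were implanted ip with a homogenate from 0.05 g of B-16 melanoma. Ip dosing ran on days 1-9, starting 24 h after implant, in dose-response studies following NCI protocols. The read-out was percent increase in life span (ILS). T/C ≥125% was taken as significant.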

Mus musculus [4] = test: Percent increase in median life span of BDF1 mice with P-388 leukemia at dose 5 mg/kg administered intraperitoneally; conditions: BDF1, P388, ip, route intraperitoneal
Mus musculus [5] = species: Mus musculus; test: Cures is the number of survivors of the total treated mice (24) with P-388 leukemia, at 30 days.
Procedure, shortened: (§3)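 BDF1 or CDF1 mice given 10^6 ascitic P-388 leukemia cells ip, then treated ip on days 1, 5 and 9. Cures are survivors over total treated at 30 days.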

Mus musculus [6] = species: Mus musculus; test: Cures is the number of survivors of the total treated mice (26) with Colon 26, at 60 days.
Mus musculus [7] = species: Mus musculus; test: Cures is the number of survivors of the total treated mice (6) with P-388 leukemia, at 30 days.; procedure, shortened: as §3
Mus musculus [8] = species: Mus musculus; test: Cures is the number of survivors of the total treated mice (10) with advanced B-16 melanoma, at 30 days.
Mus musculus [9] = test: Cures is the number of survivors of the total treated mice (6) with advanced L-1210 leukemia, at 30 days; treatment day +2 iv
Procedure, shortened: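 Advanced L-1210 leukemia, treated iv once on day +2 relative to tumor inoculation.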

Mus musculus [10] = test: Percent increase in median life span of BDF1 mice with Colon 26 at dose 12.5 mg/kg administered intraperitoneally; 1, 5, 9 days of ip treatment relative to tumor inoculation; conditions: BDF1, Colon 26, ip, 216 h, route intraperitoneal
Mus musculus [11] = test: Percent increase in median life span of BDF1 mice with L-1210 leukemia at dose 25 mg/kg administered intraperitoneally; 1, 5, 9 days of ip treatment relative to tumor inoculation; conditions: BDF1, L1210, ip, 216 h, route intraperitoneal
Procedure, shortened: (§4)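 BDF1 or CDF1 mice given 10^6 ascitic leukemia cells ip, then dosed ip on days 1, 5 and 9. Read-out is percent increase in life span versus untreated controls. Cures were scored as survivors/total at 30 days; when cures reached 50% or more, the run was extended until a specific ILS could be calculated. T/C ≥125% counted as significant.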

Mus musculus [12] = test: Percent increase in median life span of BDF1 mice with advanced B-16 melanoma at dose 25 mg/kg administered intraperitoneally; 5, 9, 13 days of ip treatment relative to tumor inoculation; conditions: B16, ip, 312 h, route intraperitoneal
Mus musculus [13] = test: Percent increase in median life span of BDF1 mice with P-388 leukemia at dose 25 mg/kg administered intraperitoneally; 1, 5, 9 days of ip treatment relative to tumor inoculation; conditions: BDF1, P388, ip, 216 h, route intraperitoneal; procedure, shortened: as §4
Mus musculus [14] = test: Percent increase in median life span of BDF1 mice with advanced L-1210 leukemia at dose 50 mg/kg administered intraperitoneally; treatment day +2 iv; conditions: L1210
Mus musculus [15] = test: Percent increase in median life span of BDF1 mice with advanced P-388 leukemia at dose 25 mg/kg administered intraperitoneally; 4, 8, 12 days of ip treatment relative to tumor inoculation; conditions: P388, ip, 288 h, route intraperitoneal
Mus musculus [16] = test: Percent increase in median life span of BDF1 mice with madison lung 109 leukemia administered intraperitoneally
Mus musculus [17] = test: Percent increase in median life span of BDF1 mice with B-16 melanoma at dose 12 mg/kg administered intraperitoneally; Range 144-145%, 1-9 days of ip treatment relative to tumor inoculation; conditions: BDF1, B16, ip, route intraperitoneal; procedure, shortened: as §2
Mus musculus [18] = test: Percent tumor inhibition at non-lethal dose was determined in BDF1 mice with madison lung 109 leukemia; 1, 5, 9 days of sc treatment relative to tumor inoculation
Mus musculus [19] = species: Mus musculus; test: Cures is the number of survivors of the total treated mice (5) with L-1210 leukemia, at 30 days.
Mus musculus [20] = species: Mus musculus; test: Cures is the number of survivors of the total treated mice (12) with P-388 leukemia, at 30 days.; procedure, shortened: as §3
Mus musculus [21] = species: Mus musculus; test: Cures is the number of survivors of the total treated mice (10) with B-16 melanoma, at 60 days.; procedure, shortened: as §1
Mus musculus [22] = species: Mus musculus; test: Cures is the number of survivors of the total treated mice (10) with Colon 26, at 60 days.
Mus musculus [23] = test: Percent increase in median life span of BDF1 mice with B-16 melanoma at dose 6.25 mg/kg administered intraperitoneally; 1-9 days of ip treatment relative to tumor inoculation; conditions: BDF1, B16, ip, route intraperitoneal; procedure, shortened: as §2
Mus musculus [24] = test: Percent increase in median life span of BDF1 mice with L-1210 leukemia at dose 6.2 mg/kg administered intraperitoneally; 1, 5, 9 days of ip treatment relative to tumor inoculation; conditions: BDF1, L1210, ip, 216 h, route intraperitoneal; procedure, shortened: as §4
Mus musculus [25] = test: Percent increase in median life span of BDF1 mice with P-388 leukemia at dose 6.25 mg/kg administered intraperitoneally; range 125-145%; 1, 5, 9 days of ip treatment relative to tumor inoculation; conditions: BDF1, P388, ip, 216 h, route intraperitoneal; procedure, shortened: as §4
Mus musculus [26] = test: Percent increase in median life span of BDF1 mice with advanced B-16 melanoma at dose 6.2 mg/kg administered intraperitoneally; 5, 9, 13 days of ip treatment relative to tumor inoculation; conditions: B16, ip, 312 h, route intraperitoneal
Mus musculus [27] = species: Mus musculus; test: Number of survivors of the total treated mice with B-16 melanoma, at 60 days.; procedure, shortened: as §1
Mus musculus [28] = species: Mus musculus; test: Anticancer activity measured as the number of survivors of the total treated mice with P-388 leukemia at 30 days.; procedure, shortened: as §3
Mus musculus [29] = test: Percent increase in median life span of BDF1 mice with P-388 leukemia at dose 6.25 mg/kg administered intraperitoneally; conditions: BDF1, P388, ip, route intraperitoneal
Mus musculus [30] = test: Percent increase in median life span of BDF1 mice with B-16 melanoma at dose 3.00 mg/kg administered intraperitoneally; conditions: BDF1, B16, ip, route intraperitoneal; procedure, shortened: as §2
Mus musculus [31] = test: Percent increase in median life span of BDF1 mice with P-388 leukemia at dose 225 mg/kg administered intraperitoneally; conditions: BDF1, P388, ip, route intraperitoneal
Mus musculus [32] = species: Mus musculus; test: Cures is the number of survivors of the total treated mice (10) with B-16 melanoma, at 60 days; procedure, shortened: as §1
Mus musculus [33] = test: Percent increase in median life span of BDF1 mice with B-16 melanoma at dose 6.25 mg/kg administered intraperitoneally; conditions: BDF1, B16, ip, route intraperitoneal; procedure, shortened: as §2
Mus musculus [34] = test: Percent increase in median life span of BDF1 mice with P-388 leukemia at dose 3.1 mg/kg administered intraperitoneally; conditions: BDF1, P388, ip, route intraperitoneal

COc1cccc2c1C(=O)c1c(O)c3c(c(O)c1C2=O)C[C@@](O)(C(=O)CO)C[C@@H]3O[C@H]1C[C@H](N)[C@H](O)[C@H](C)O1 [DOXORUBICIN]
Cures (Mus musculus [1]): 18 | Cures (Mus musculus [2]): 1 | ILS at 0.8 mg/kg (Mus musculus [3]): 275% | ILS at 5 mg/kg (Mus musculus [4]): 159%

C/N=C(\N)N/N=C/c1c2ccccc2c(/C=N/N/C(N)=N/C)c2ccccc12
Cures (Mus musculus [1]): 8 | Cures (Mus musculus [5]): 6 | Cures (Mus musculus [6]): 2 | Cures (Mus musculus [7]): 1 | Cures (Mus musculus [8]): 5 | Cures (Mus musculus [9]): 0 | ILS at 12.5 mg/kg (Mus musculus [10]): 129% | ILS at 25 mg/kg (Mus musculus [11]): 62% | ILS at 25 mg/kg (Mus musculus [12]): 62% | ILS at 25 mg/kg (Mus musculus [13]): 157% | ILS at 50 mg/kg (Mus musculus [14]): 50% | ILS at 25 mg/kg (Mus musculus [15]): 108% | ILS (Mus musculus [16]): 53% | ILS at 12 mg/kg (Mus musculus [17]): 145% | Inhibition (Mus musculus [18]): 89% | Cures (Mus musculus [19]): 0

Cc1ccc2c(/C=N/NC3=NCCN3)c3ccccc3c(/C=N/NC3=NCCN3)c2c1.Cl.Cl
Cures (Mus musculus [20]): 1 | Cures (Mus musculus [8]): 3 | Cures (Mus musculus [21]): 4 | Cures (Mus musculus [22]): 0 | ILS at 6.25 mg/kg (Mus musculus [23]): 172% | ILS at 12.5 mg/kg (Mus musculus [10]): ≥ 63% | ILS at 6.2 mg/kg (Mus musculus [24]): 42% | ILS at 6.25 mg/kg (Mus musculus [25]): 145% | ILS at 6.2 mg/kg (Mus musculus [26]): 35% | Cures (Mus musculus [19]): 0

Br.Br.CN(C)CC/N=C(\S)N/N=C/c1c2ccccc2c(/C=N/N/C(S)=N/CCN(C)C)c2ccccc12
Cures (Mus musculus [27]): 0 | Cures (Mus musculus [28]): 0 | ILS at 6.25 mg/kg (Mus musculus [29]): 106% | ILS at 3 mg/kg (Mus musculus [30]): 47%

C(=N\NC1=NCCN1)/C1c2ccccc2C(/C=N/NC2=NCCN2)c2cc3ccccc3cc21 (centres undefined)
ILS at 225 mg/kg (Mus musculus [31]): 105%

CCc1ccc2c(/C=N/NC3=NCCN3)c3ccccc3c(/C=N/NC3=NCCN3)c2c1.Cl.Cl
Cures (Mus musculus [28]): 0 | Cures (Mus musculus [32]): 1 | ILS at 6.25 mg/kg (Mus musculus [33]): 97% | ILS at 3.1 mg/kg (Mus musculus [34]): 64%
